Tests used:
[1] = tested on: Aβ peptides secreted from Tg 2576 primary mixed brain cultures; test: Aβ peptides in Tg 2576 mixed brain cultures; format: cell-based, mouse; conditions: Tg 2576 MBCs
Outline: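 Neuronal cultures came from E17 Tg 2576 embryo brains, grown 6 days, then treated 18 h in triplicate wells at 10 concentrations in 3-fold dilution steps. Vehicle (PEG-400:H2O 80:20 v/v) was the negative control and BMS-299897 the positive control. Aβ38 was read by Meso Scale assay; Aβ40, Aβ42 and Aβtotal by mAb sandwich ELISA. Variants were resolved by anti-Aβ immunoprecipitation, tris-glycine gel electrophoresis and immunoblotting.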

[2] = tested on: Aβ peptide variants from CHO-APPswe cells; test: SELDI-TOF MS of Aβ peptide variants in CHO-APPswe conditioned medium; format: cell-based, Chinese hamster; conditions: 1 μM
Outline: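 CHO-APPswe cells were treated with vehicle, reference γ-secretase inhibitor (1 µM) or test compound (1 µM). Conditioned medium was immunoprecipitated with anti-Aβ17-24 mAb 4G8. Ciphergen chips were prepared from the medium and analysed by SELDI-TOF mass spectrometry to profile Aβ peptide variants.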

[3] = tested on: Aβ42, Aβ40 and Aβtotal produced by SH-SY5Y-APP cells; test: SH-SY5Y-APP cell-based Aβ assay; set-up: species or system human
Outline: (§1)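 Stable lines: CHO-APPswe is CHO transfected with human APP695 carrying the Swedish double mutation (670/671 K/M to N/L). SH-SY5Y-APP is human neuroblastoma SH-SY5Y transfected with wild-type human APP751. Secreted Aβ40, Aβ42 and Aβtotal were measured in conditioned medium by mAb-specific sandwich ELISAs. Cytotoxicity was checked by Alamar Blue at the same compound concentrations, up to a maximum of 30 μM.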

[4] = tested on: Aβ42, Aβ40 and Aβtotal produced by CHO-APPswe cells; test: CHO-APPswe cell-based Aβ assay; set-up: species or system Chinese hamster
Outline: as §1

[5] = tested on: γ-secretase-mediated ε-site processing of Notch (NΔE); test: NICD formation in HEK-APP-NΔE_7-4 cells; format: cell-based, human; conditions: NΔE Notch/APP co-transfected cell line; DAPT 1 μM
Outline: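 HEK293 cells doubly transfected with APP and Notch NΔE were treated overnight with test compound, 1 μM DAPT, or 0.2% v/v DMSO vehicle. Conditioned medium was collected, cell lysates were prepared, and anti-NICD immunoblots were run with GAPDH as a control. NICD was quantified by laser scanning densitometry against a half-volume vehicle sample.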

[6] = tested on: γ-secretase (AICD, Aβ42 and Aβ40 formation from APP-CTFs); test: Cell-free assay of AICD and Aβ formation, CHO-APPswe membranes; format: biochemical, Chinese hamster; conditions: DAPT 1 μM, Compound 3 over a broad range of concentrations
Outline: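 CHO-APPswe membrane preparations were incubated cell-free with vehicle (0.2% DMSO), 1 μM DAPT, or a range of test compound concentrations. AICD (ε-site) and Aβ42/Aβ40 (γ-site) formation were measured in parallel from the same preparations, semi-quantitatively. Data are mean ± SEM, n ≥ 3.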

Question: C[C@H](c1ccc(F)cc1CCCC(=O)O)N(c1cc(F)ccc1F)S(=O)(=O)c1ccc(Cl)cc1 [BMS-299897] was tested. Which “effect on Aβ42, Aβ40, Aβ38 and Aβtotal (Meso Scale ELISAs)” value ([1]; 18 h) did it give?
Answer: dose-dependent decrease in Aβ42, Aβ40, Aβ38 and Aβtotal levels

Question: And the “effect on Aβ peptide variants (IP/immunoblot)” value ([1]; BMS-299897 1 μM)?
Answer: reduced the levels of all Aβ variants (Aβ37, Aβ38, Aβ40 and Aβ42) to undetectable levels

Question: What about the “effect on Aβ peptide variants (SELDI-TOF MS)” value [2] of the same compound?
Answer: reduced the levels of all Aβ peptide variants to baseline levels

Question: What about the “effect on Aβ42, Aβ40 and Aβtotal peptide levels” value [3] of the same compound?
Answer: equivalently inhibited Aβ42, Aβ40 and Aβtotal peptide production

Question: What about the “effect on Aβ42, Aβ40 and Aβtotal peptide levels” value [4] of the same compound?
Answer: equivalently inhibited Aβ42, Aβ40 and Aβtotal peptide production

Question: C[C@H](NC(=O)Cc1cc(F)cc(F)c1)C(=O)N[C@H](C(=O)OC(C)(C)C)c1ccccc1 [DAPT, N-[N-(3,5-difluorophenacetyl)-L-alanyl]-S-phenylglycine t-butyl ester] was tested. Which “effect on NICD formation” value [5] did it give?
Answer: prevented NICD production entirely

Question: And the “effect on AICD formation” value [6]?
Answer: totally inhibited

Source: publication PMC2947312 (Neuron, 2010)
